Screening results as filed in PubChem BioAssay.
Scp-1 inhibitor: inhibitors of human Scp-1 phosphatase | Q9GZU7 | Recombinant Scp1, phosphopeptide, malachite green phosphate absorbance | inhibition, % at 20 µM | actives 0.88% (n = 340,000) | AID 493091;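 active means inhibition above about 50% at 20 µM, limit read from the data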;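 further: plate controls were DMSO wells with enzyme for no effect and wells lacking enzyme for full effect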
Target sequence (Q9GZU7 76-261 limits assumed): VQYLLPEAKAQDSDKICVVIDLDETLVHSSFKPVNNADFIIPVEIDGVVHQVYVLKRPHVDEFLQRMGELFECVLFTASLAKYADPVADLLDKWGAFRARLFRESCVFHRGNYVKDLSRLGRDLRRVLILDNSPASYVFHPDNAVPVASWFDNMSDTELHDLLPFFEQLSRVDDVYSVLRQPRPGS
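Times: enzyme reaction 45 min at room temperature, colour 5 min, stabilisation 30 min. Material: SCP-1 catalytic fragment, aa 76-261. Medium: Acidic Tris acetate buffer with magnesium and detergent. Signal: colorimetric free-phosphate detection, absorbance 630 nm. Read-out basis: % inhibition of SCP-1 phosphate liberation. Reagent: Phosphorylated 17-residue peptide substrate.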
SUMO1 PPI mod: modulators of human SUMO1-mediated protein-protein interactions; SUMO1 binding to a labelled peptide, TR-FRET, 1 h; P63165; AID 602429; inhibition, % at 20 µM; actives 0.33% (n = 360,000); in the data active means inhibition above about 37%
DNMT1 inh: inhibitors of human DNMT1; inhibition (reported as % activation of signal), % at 10 µM; actives 0.83% (n = 360,000); DNMT1 molecular beacon, Hinp1I cleavage, fluorescence; P26358; in the data active means inhibition above about 50%
Rpn11 block: blocks the human proteasome subunit Rpn11; actives 0.59% (n = 360,000); AID 588493; human 26S proteasome, Ub4-pepOG fluorescence polarization; 20S core pre-blocked with epoxomicin; inhibition, % at 20 µM;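 active means inhibition at 20 µM, scaled to each plate's controls, above about 33%, limit read from the data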
LMPTP inh: LMPTP (human) inhibition; P24666; recombinant LMPTP-A, OMFP fluorogenic substrate, fluorescence intensity; inhibition, % at 20 µM; actives 0.22% (n = 360,000); AID 651560;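 active means compounds that cut the enzyme signal by at least half of the control window in the single-dose screen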;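 further: plate controls were DMSO wells with enzyme plus substrate for no effect and substrate without enzyme for full effect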
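Test system: LMPTP-A phosphatase enzyme. Amount: LMPTP-A at 0.625 nM final in the reaction. Reagent: OMFP substrate, 400 µM final. Times: 50 min at room temperature. Signal: endpoint fluorescence intensity from OMFP dephosphorylation. Read-out basis: % inhibition. Benchmarks: no-enzyme and uninhibited controls.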
STEP inh: STEP (human) phosphatase inhibition. P54829. recombinant STEP, OMFP fluorogenic substrate, fluorescence. inhibition, % at 20 µM. actives 0.25% (n = 360,000). AID 588621;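 active means inhibition at 20 µM, scaled per plate between control wells, above about 37%, limit read from the data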;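 further: 0% = DMSO with enzyme and substrate and 100% = substrate only without enzyme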
Target sequence (P54829 whole entry, looked up): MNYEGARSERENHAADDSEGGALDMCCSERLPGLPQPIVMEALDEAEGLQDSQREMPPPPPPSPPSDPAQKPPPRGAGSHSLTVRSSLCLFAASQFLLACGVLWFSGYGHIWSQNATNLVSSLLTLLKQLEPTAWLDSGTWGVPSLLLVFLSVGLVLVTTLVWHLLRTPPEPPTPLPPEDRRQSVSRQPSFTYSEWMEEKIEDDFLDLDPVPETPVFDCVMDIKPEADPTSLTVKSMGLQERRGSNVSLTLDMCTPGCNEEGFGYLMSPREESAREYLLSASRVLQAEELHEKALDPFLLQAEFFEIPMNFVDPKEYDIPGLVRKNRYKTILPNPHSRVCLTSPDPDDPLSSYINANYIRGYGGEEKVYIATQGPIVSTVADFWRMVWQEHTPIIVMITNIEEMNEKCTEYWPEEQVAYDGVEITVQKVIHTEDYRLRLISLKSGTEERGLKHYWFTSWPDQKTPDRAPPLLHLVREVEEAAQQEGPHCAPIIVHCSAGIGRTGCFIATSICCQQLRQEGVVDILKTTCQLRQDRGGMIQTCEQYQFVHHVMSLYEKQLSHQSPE
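Measure: Control-normalized % inhibition with plate pattern correction | Test system: STEP phosphatase, cell-free reaction | Medium: pH 6.0 Bis-Tris with DTT and Tween 20 | Technique: Fluorescence, 480/540 nm | Times: Reaction 20 min, ambient temperature | Doses: Single compound dose of 20 µM, 1% DMSO final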
The depositor's hits bear a star; nt = not tested or not shown. In the library only some 2.3% were active in any assay of this set; here they are far more common.

SMILES | Scp-1 inhibitor | SUMO1 PPI mod | DNMT1 inh | Rpn11 block | LMPTP inh | STEP inh
O=C(Nc1ccc2c(c1)OCO2)c1cc(-c2ccc(O)cc2)on1 | -10.1 | 38.8* | -11.1 | -10.4 | 0.6 | -3.0
CS(=O)(=O)N1CCC(Oc2ccccc2C(=O)NC2CCOC2)CC1 (stereo unspecified) | 2.2 | -0.8 | -6.9 | -1.8 | -0.4 | -1.3
COc1ccccc1NC(=O)c1ccccc1C(=O)N(C)Cc1ccccc1 | -5.4 | -2.7 | 3.6 | -4.6 | -2.8 | -1.4
COc1ccccc1-n1c(C)cc(/C=C2\C(=N)N3N=C(CC(=O)N4CCOCC4)SC3=NC2=O)c1C | -9.1 | -16.5 | 2.4 | 0.1 | 1.9 | 2.9
COc1ccc(/C=N/NC(=O)CCn2cnc(-c3ccccc3)c2-c2ccccc2)cc1 | 1.2 | 0.3 | -4.8 | 20.2 | 1.5 | 117.8*
c1nc(SSc2ncnc3nc[nH]c23)c2[nH]cnc2n1 | 26.9 | 1.0 | 1.3 | 0.3 | 47.4* | -1.6
CCOc1ccc(C(=O)NCC(=O)NC(C)c2ccc(-n3ccnc3)cc2)cc1OCC (stereo unspecified) | -1.8 | 45.0* | 0.6 | 2.1 | -0.5 | -2.5
CC(=O)c1ccccc1N(C(=O)Cn1nnc2ccccc21)C(C(=O)NCC1CCCO1)c1ccc(N2CCOCC2)cc1 (stereo unspecified) | -10.6 | 6.4 | 1.1 | -4.6 | 0.2 | -2.3
COc1ccccc1-c1nc2s/c(=C\c3cccs3)c(=O)n2n1 | -4.8 | -10.8 | 3.2 | 6.7 | 2.1 | 8.2
CCc1nc2ccc(C(=O)NCCCN3CCCC3=O)cn2c1N(CC)C(=O)NCCc1ccccc1 | nt | -1.3 | 3.2 | 6.6 | -4.2 | -3.1
Cc1cccc(-c2nc(NCCCN(C)C)c3ccccc3n2)c1 | -5.7 | -33.2 | -17.4 | 0.6 | 34.6 | -3.9
COc1ccc2ncccc2c1Cc1c(OC)ccc2ncccc12 | -5.0 | -13.3 | 2.1 | 0.9 | 55.9* | 0.7
O=C(COC(=O)c1ccc(-c2cnc3ccccc3n2)cc1)c1ccccc1 | -10.5 | 40.6* | 8.8 | -4.6 | -1.5 | -1.8
CC(CC(=O)Nc1ccc(Cl)c(S(=O)(=O)N2CCOCC2)c1)c1ccccc1 (stereo unspecified) | -4.7 | -2.4 | -1.2 | -3.0 | 1.0 | -2.0
CNC(=S)N/N=C1\C(=O)c2cccc3cccc1c23 | -4.8 | -11.4 | -7.3 | 0.4 | 2.2 | 0.7
CC(=O)Nc1ccc2c(c1)nc1n2CCOC1 | -6.1 | -0.2 | 2.7 | -5.8 | -1.5 | -2.7
CCCN(CC(=O)Nc1ccc(F)c(F)c1F)C(=O)CCc1nc2ccccc2c(=O)[nH]1 | -1.2 | 2.2 | -2.0 | 0.4 | -0.4 | 1.0
CC(C)(C)OC(=O)N1CCC(c2cc(=O)n3[nH]cc(C(=O)Nc4ccc(F)c(Cl)c4)c3n2)CC1 | 6.0 | 50.6* | -10.0 | 5.1 | 5.6 | -2.3
Cc1ccc(-n2cc(CN(C)Cc3nccn3C)c(-c3ccc(F)cc3)n2)cc1 | -7.0 | 3.6 | -4.3 | 2.5 | 1.2 | -7.8
O=C(Nc1ccc([N+](=O)[O-])cc1Cl)c1cccc([N+](=O)[O-])c1 | nt | -8.5 | 7.2 | -4.3 | 0.1 | -1.0
C#CCOCCOCCOCCNc1nc(N2CCN(C(=O)CCCCCCCCCCNC(=O)[C@H]([C@@H](C)CC)n3cc(CCCCCN)nn3)CC2)nc(N2CCN(C(=O)CCCCCCCCCCNC(=O)[C@@H]([C@H](C)O)n3cc(C)nn3)CC2)n1 | 26.6 | -52.5 | -101.9 | 45.4* | 2.3 | 2.5
Cc1cccc(-c2nnc(SCc3ccc(C#N)cc3)n2Cc2ccco2)c1 | 0.6 | 2.0 | 14.5 | -2.0 | 0.2 | 11.5
Cc1cc(/C=N/NC(=O)c2ccncc2)c(C)n1-c1ccccc1 | -2.7 | -4.0 | 0.6 | -0.4 | 0.3 | -0.7
CCOC(=O)C/C(C)=N/NC(=O)C1CC1(c1ccccc1)c1ccccc1 (stereo unspecified) | -9.8 | -3.5 | -14.2 | -4.7 | 0.6 | 0.6
COc1cccc2sc(Nc3nc(-c4cc5ccccc5oc4=O)cs3)nc12 | 10.6 | 61.2* | -2.4 | 13.5 | 12.0 | 3.6
SMILES | Scp-1 inhibitor | SUMO1 PPI mod | DNMT1 inh | Rpn11 block | LMPTP inh | STEP inh
COc1ccc(Cc2c3cc(OC)c(OC)cc3cc[n+]2C)cc1OC | 101.0* | -10.4 | -14.7 | -6.2 | -0.4 | 0.3
COc1ccc(Cl)cc1/C=N/NC(=O)c1c(-c2ccccc2)noc1C | -2.0 | 53.4* | -0.6 | 1.5 | 0.9 | -2.1
Cc1ccc(S(=O)(=O)NCCCNS(=O)(=O)c2ccccc2[N+](=O)[O-])cc1 | 5.5 | -11.2 | -1.1 | 1.6 | -1.3 | -2.9
Fc1cccc(Cc2c(-c3ccco3)nc3ccc(Cl)cn23)c1 | nt | 0.3 | 19.4 | 19.8 | 1.1 | -3.5
CN1CCCN(C(=O)c2cc(-c3ccc(Cl)c(Cl)c3Cl)nc3ccccc23)CC1 | -5.7 | 8.7 | -0.1 | 6.1 | -2.2 | -1.8
COc1ccc(CCC(=O)Nc2c(-c3ccc(N(C)C)cc3)[nH][nH]c2=O)cc1 | nt | 47.0* | 58.3* | 24.9 | 13.0 | 8.2
C[C@H](NC(=O)N1CCn2c1nc1ccccc12)C(=O)N1CCCCC1 | -11.0 | -1.9 | 1.1 | -8.1 | -0.2 | 2.0
CC1CCCCC12NC(=O)N(CC(=O)NCCc1c[nH]c3ccccc13)C2=O (stereo unspecified) | -9.8 | -0.7 | -5.8 | 3.6 | -1.3 | -0.2
CCOc1ccc(OCCC(=O)N(CC)CC(=O)Nc2ccccc2OC)cc1 | -4.9 | -1.8 | 3.0 | 5.4 | 0.5 | 0.8
O=C(NC(=S)NCCC1=CCCCC1)c1ccccc1Br | 66.6* | 4.0 | -9.8 | 8.0 | 3.5 | -3.2
C[C@H]1CN(c2ccccc2)C(=O)[C@@H]1CC(=O)Nc1ccc(Br)cc1 | nt | -2.2 | -2.8 | 3.6 | 0.2 | 2.8
Cc1cc(C(=O)N/N=C/c2cc(N=Nc3ccccc3)ccc2O)n[nH]1 | 63.7* | -5.9 | 5.2 | -28.7 | 6.0 | 5.7
O=C(N=Nc1c(O)[nH]c2ccccc12)c1cc(-c2cccs2)[nH]n1 | 7.2 | 59.9* | 10.8 | -4.0 | 38.9 | 13.0
CC(C)c1ccc(CN2C(=O)NC3(CCCCCC3)C2=O)cc1 | -15.1 | -1.6 | 0.0 | 0.3 | 1.1 | 0.7
CN1CCc2c(sc(NC(=O)c3ccc(S(=O)(=O)N4CCCCCC4)cc3)c2C(N)=O)C1 | 0.9 | -3.9 | 4.2 | 61.8* | 3.1 | 2.6
CC(C)Nc1nc(NCCN2CCCC2)c2sc(-c3ccccc3)cc2n1 | nt | -57.3 | -10.9 | 1.0 | 51.9* | 7.5
CCOc1ccccc1CN1CCNC(=O)C1CC(=O)NCc1nc(C)cs1 (stereo unspecified) | -7.8 | -6.4 | -2.6 | 0.4 | 0.0 | -0.7
CCC(CO)Oc1cc(NC(=O)c2ccc(OC)cc2)c2ncn(C(C)C)c2c1 (stereo unspecified) | 2.6 | -1.3 | -12.2 | 31.3 | 2.2 | -2.0
C/C(=N\NC(=O)c1cccc(F)c1)c1ccc(NC(=O)Cc2ccccc2)cc1 | -4.7 | 3.6 | 2.4 | -0.5 | -5.7 | -1.0
O=C(NNC(=O)c1cccc2ccccc12)c1ccc(Cl)c(Cl)c1 | -2.7 | -1.9 | -4.7 | -0.2 | -0.5 | -0.9
COC(=O)c1cccc(-n2sc3ccccc3c2=O)c1 | 94.8* | -2.3 | 5.1 | -0.1 | -1.7 | 1.9
